Lipid droplet: modulators of hepatic lipid droplet formation; 240,000 compounds, 0.4% hits; AML12 mouse hepatocytes, oleate lipid droplets, BODIPY imaging; inhibition, % at 6.5 µM;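 active = lipid droplet intensity inhibited by at least 50%, with more than 500 cells counted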
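Technique: fluorescence imaging, 20x objective, two fields per well / Assay system: AML12 hepatocytes (mouse) / Measure: % inhibition of lipid droplet signal / Doses: 6.5 µM single-point dosing / Incubation: overnight exposure / Reagent: 100 µM oleic acid challenge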
TMEM16A act: activates or potentiates the mouse TMEM16A chloride channel. Q8BHY3. HEK293 TMEM16A/YFP-H148Q/I152L, iodide quench fluorescence; active compounds read low. B-score at 10 µM. 340,000 compounds, 0.3% hits;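 active = fluorescence-ratio B-score plate-corrected deviation score at least 3 library SD below zero, with starting fluorescence score within 5 deviations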;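 note: channel opened by trigger with iodide after compound preincubation; score built on the fluorescence ratio of max minus min over baseline; more negative score means more quench and so TMEM16A activation or potentiation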
Target sequence (Q8BHY3 whole entry, looked up): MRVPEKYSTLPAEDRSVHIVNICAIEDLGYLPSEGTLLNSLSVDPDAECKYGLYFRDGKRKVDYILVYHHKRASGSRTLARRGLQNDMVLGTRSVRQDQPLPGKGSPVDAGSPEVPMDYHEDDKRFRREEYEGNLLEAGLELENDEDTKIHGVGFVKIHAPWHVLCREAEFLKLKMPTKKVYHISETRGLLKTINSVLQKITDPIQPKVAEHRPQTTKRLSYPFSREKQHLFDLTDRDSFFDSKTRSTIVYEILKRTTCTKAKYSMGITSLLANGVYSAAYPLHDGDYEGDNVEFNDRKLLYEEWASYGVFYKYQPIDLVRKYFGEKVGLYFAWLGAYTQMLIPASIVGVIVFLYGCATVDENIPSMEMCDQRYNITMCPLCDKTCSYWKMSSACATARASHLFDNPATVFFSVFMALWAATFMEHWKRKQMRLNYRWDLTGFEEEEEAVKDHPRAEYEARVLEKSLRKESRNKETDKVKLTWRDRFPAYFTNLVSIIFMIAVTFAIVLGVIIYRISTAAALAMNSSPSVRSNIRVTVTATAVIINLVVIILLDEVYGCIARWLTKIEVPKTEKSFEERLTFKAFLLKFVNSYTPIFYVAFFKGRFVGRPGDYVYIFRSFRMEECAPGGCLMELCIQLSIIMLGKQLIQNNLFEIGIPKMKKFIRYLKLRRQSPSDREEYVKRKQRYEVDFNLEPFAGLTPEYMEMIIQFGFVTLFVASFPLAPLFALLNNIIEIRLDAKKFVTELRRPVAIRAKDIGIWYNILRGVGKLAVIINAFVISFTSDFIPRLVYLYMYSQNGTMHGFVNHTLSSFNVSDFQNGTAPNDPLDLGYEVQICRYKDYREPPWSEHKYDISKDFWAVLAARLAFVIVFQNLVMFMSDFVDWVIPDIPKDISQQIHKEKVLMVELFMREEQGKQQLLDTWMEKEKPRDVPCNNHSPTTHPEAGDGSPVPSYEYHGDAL
UPR XBP1 act: adaptive UPR (XBP1) activation | AID 463104 | activation, % at 20 µM | CHO-XBP1 luciferase reporter, IRE1-XBP1 UPR activation, luminescence; percent of tunicamycin response, DMSO as zero | 330,000 compounds, 0.33% hits;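 active = versus positive control, 20 µM dose yields 30% or more activation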;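 note: 100% = tunicamycin at 10 µg/mL and 0% = DMSO only wells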
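Assay system: CHO-XBP1 luciferase reporter cells; Schedule: 6 h treatment, 37 °C; Detection: glow luminescence from Steady-Glo reagent; Benchmarks: high control tunicamycin 10 µg/mL final, low control DMSO vehicle only.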
CHOP inh: blocks CHOP induction under ER stress. CHO-K1 CHOP-promoter luciferase, tunicamycin-induced, 15-18 h. inhibition, % at 10 µM. 220,000 compounds, 3.8% hits. AID 2732;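 active = compounds that reduced the stress-induced luciferase reporter signal by more than about 70% of percent inhibition, limit read from the data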;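 note: 0% = tunicamycin plus vehicle and 100% = wells without tunicamycin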
CHOP UPR activ: apoptotic UPR (CHOP) activation | activation, % at 10 µM | 330,000 compounds, 0.34% hits | CHO-CHOP luciferase reporter, luminescence; percent of tunicamycin response over DMSO baseline;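 active = at 10 µM dose, activation of 40% or more, normalized to positive control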;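 note: 100% = tunicamycin at 10 µg/mL and 0% = DMSO alone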
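Test system: CHO-CHOP cells, stable luciferase reporter of PERK-eIF2a-CHOP signalling | Quantity: 500 CHO-CHOP cells per well | Buffer or medium: F12 plus 10% serum | Compound dosing: 10 µM single point, 0.5% DMSO | Schedule: 6 h compound treatment, 37 °C | Signal: Luciferase luminescence | Control set: Tunicamycin high control, DMSO low control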
ANO1 block: blocks the mouse calcium-activated chloride channel TMEM16A; normalized B-score (activity score, 25-100; higher = stronger inhibition) at 10 µM; HEK293 TMEM16A/YFP iodide influx fluorescence, ionomycin; 310,000 compounds, 1.2% hits; AID 588511; Q8BHY3;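 active = ratio plate-corrected score three or more library SD toward inhibition, starting fluorescence score within five deviations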;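 note: score derived from kinetic fluorescence span divided by baseline fluorescence per well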
TMEM16A reconf: TMEM16A (mouse) chloride channel inhibition, re-confirmation; shares compounds with ANO1 block; HEK293 TMEM16A/YFP-H148Q, iodide quench fluorescence; ionomycin added to raise cell calcium; inhibition, % at 10 µM; 2,300 compounds, 39% hits; AID 652189;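 active = mean duplicate percent inhibition, scaled so buffer wells are 0 and the reference blocker 100, over three buffer SD above buffer mean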
TMEM16A Ca cntr: counter-screen for TMEM16A inhibitors: effect on calcium mobilization; shares compounds with ANO1 block; TMEM16A/YFP HEK293, Fluo4 calcium mobilization; calcium response (% of ionomycin), % at 10 µM; 2,300 compounds, 2% hits; AID 652231;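 active = duplicate-averaged calcium signal over 20% of the ionomycin maximum, relative to buffer baseline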;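 note: each well's signal is peak minus trough fluorescence divided by its pre-addition baseline; 0% = buffer wells and 100% = ionomycin wells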
Parental YFP cnt: acts in parental YFP-HEK293 cells lacking TMEM16A, counter-screen. YFP ratio F(max-min)/F0 at 10 µM. 2,300 tested, under 10 active. iodide YFP quench, ionomycin. shares compounds with ANO1 block. AID 652233;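 active = yellow fluorescent protein signal ratio exceeding the buffer control mean by over 5 SD of those controls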;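 note: ratio is mean of duplicate wells from kinetic YFP trace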
ClC-1 inh: selectivity of TMEM16A inhibitors: inhibition of rat ClC-1 chloride channel. shares compounds with ANO1 block. CHO ClC-1-YFP, iodide influx fluorescence quench; iodide control reads 0, buffer control 100. ratio percent, % at 10 µM. 2,300 tested, under 10 active. AID 652236;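 active = duplicate-mean ratio percent above the mean of iodide-only control wells, which defines zero, plus 5 of their SD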;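 note: higher percent means stronger block of ClC-1 iodide influx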
* hit, by the source's call; i = inactive; . = not tested or not shown. Most compounds without a hit are left out; they make up all but 4.2% or so of the library.

SMILES	Lipid droplet	TMEM16A act	UPR XBP1 act	CHOP inh	CHOP UPR activ	ANO1 block	TMEM16A reconf	TMEM16A Ca cntr	Parental YFP cnt	ClC-1 inh
Clc1ccc(Cc2ccc(SCc3ccccc3)nn2)c(Cl)c1	.	i	-1	24	-1	25*	i	i	-1.3	-13
CNc1nc(SCc2ccccc2Cl)nc2c1CCCC2	-12	i	2	66	2	100*	56%*	i	-1.1	0
CCCc1nnc(NC(=O)C(CC)OC(=O)c2cc(C)nc3ccccc23)s1 (stereo not given)	.	i	-3	41	-2	100*	i	i	-1.1	-16
O=C(CNCc1ccccc1Cl)Nc1ccccc1N1CCCCC1	-9	i	2	45	-1	25*	i	i	-1.1	-8
Nc1cc(C(=O)OCC(=O)N2CCC(Cc3ccccc3)CC2)ccc1Cl	.	i	-1	.	1	.	.	.	.	.
Nn1c(-c2cccs2)nc2sc3c(c2c1=O)CCCC3	.	i	-6	-21	5	25*	30%*	i	-0.99	-18
CC(C)CCNC(=O)CCCC1=NS(=O)(=O)c2ccccc2N1	11	i	-1	-14	1	i	.	.	.	.
O=C(C1=C(O)/C(=C/c2ccc(O)cc2)CCC1)C(F)(F)F	-8	i	7	8	-2	25*	i	i	-0.93	-21
CCC(C)NS(=O)(=O)c1ccc(S(=O)(=O)N2CCCC3(CCCCC3)C2)cc1 (stereo not given)	-18	i	-2	56	5	100*	52%*	i	-1.1	-30
CC1CCN(S(=O)(=O)c2cccc(C(=O)O)c2)CC1	7	i	1	-19	0	100*	i	i	-0.99	-6
CCCN1CCc2c(sc(NC(=O)c3ccc(S(=O)(=O)N(C)c4ccccc4)cc3)c2C(=O)NC)C1	-2	i	0	.	3	i	24%*	i	-0.77	4
O=C(NNC(=S)NC1CCCCC1)c1ccccc1O	12	i	-1	16	2	i	.	.	.	.
O=C(Cn1[nH]c(=O)c2ccccc2c1=O)OCC(=O)N(Cc1ccccc1)Cc1ccccc1	-2	i	2	11	-3	100*	i	24%*	-0.9	-14
O=C(CSc1ccc(Cl)cc1Cl)N1CCC(c2nc3ccccc3s2)CC1	.	i	-4	49	-1	100*	i	i	-0.98	-6
CC(C)(C)C(=O)COC(=O)CCc1nc2ccccc2[nH]c1=O	-7	i	1	-9	-1	25*	i	i	-0.83	-4
CC[C@]12C(=O)N(C)C[C@H]([C@@H]3C(=O)N(Cc4ccccc4)C(=O)[C@@H]31)N2C(=O)c1ccc(Br)cc1	.	i	.	.	.	.	.	.	.	.
CN1c2ccccc2C(O)=C(C(=S)Nc2ccc(F)c(Cl)c2)S1(=O)=O	-8	i	0	45	0	100*	62%*	i	-1.1	-30
COc1cccc(Oc2ccc(C(F)(F)F)cc2N)c1	-9	i	2	54	2	i	.	.	.	.
COc1ccc(N2CCN(C(CNC(=O)c3ccc4c(c3)OCO4)c3ccco3)CC2)cc1 (stereo not given)	-19	i	-1	13	1	i	.	.	.	.
CCOC(=O)C1(Cc2cccc(OC)c2)CCN(C/C=C/c2ccc(OC)cc2)CC1	-68	i	-3	55	-1	25*	i	i	-1.2	-18
CCCn1c(O)c(CN2CCCCC2)c(C)c(C#N)c1=O	.	.	-4	-10	-1	i	20%*	i	-1	-26
CCCCN(C(=O)C1CCCC1)c1c(N)n(CCC)c(=O)[nH]c1=O	.	i	3	.	0	.	.	.	.	.
Cc1ccc(Cl)cc1N1CCN(C(=O)COc2ccc(S(=O)(=O)NC(C)C)cc2)CC1	.	i	-2	.	1	25*	i	i	-0.85	-13
CCOC(=O)c1c(NC(=O)CSc2nc3ccccc3o2)sc(C(C)=O)c1C	8	i	-1	44	2	100*	22%*	i	-1.1	-3
Oc1ccc2nnc3c(Br)cnn3c2c1	-1	i	-2	.	-1	i	i	i	-0.94	-6
SMILES	Lipid droplet	TMEM16A act	UPR XBP1 act	CHOP inh	CHOP UPR activ	ANO1 block	TMEM16A reconf	TMEM16A Ca cntr	Parental YFP cnt	ClC-1 inh
O=[N+]([O-])c1ccc(N2CCN(C(=S)NC3CCCCC3)CC2)cc1	.	i	-4	56	7	25*	i	i	-0.99	-21
COc1cccc(CNC(=O)CCc2ccc(OC)c(OC)c2)c1	.	i	-3	.	0	i	.	.	.	.
COc1ccc(S(=O)(=O)Nc2ccccc2C(F)(F)F)cc1	0	i	-2	-1	-1	100*	i	i	-1.2	-9
O=C(NNC(=S)Nc1ccccc1)c1cc(Br)ccc1Cl	13	i	-2	.	1	25*	18%*	i	-1	-8
O=C(CSCc1cc(=O)n2ccsc2n1)Nc1ccc(F)cc1	-18	i	-2	.	1	i	.	.	.	.
O=C(Nc1nc(-c2ccccc2)cs1)c1ccccc1NS(=O)(=O)c1ccc(F)cc1	-40	i	-2	62	8	100*	78%*	i	-1.2	-32
O=C(Cn1nc(-c2ccccc2)nc1-c1ccccc1)OC1CCCCC1	-3	i	-1	63	-2	100*	i	i	-1	-10
COc1ccc(Cl)cc1-n1c(=S)sc2c(=O)[nH]c(SCC(=O)C(C)(C)C)nc21	3	i	-1	.	0	100*	28%*	i	-1.1	-30
Cc1nn(C)cc1/C=C/C(=O)c1ccc(O)cc1	-39	i	1	34	4	i	.	.	.	.
O=C(O)c1ccc(Oc2ccc(S(=O)(=O)c3ccc(C(=O)O)c(C(=O)O)c3)cc2)cc1	2	i	-4	.	2	i	.	.	.	.
